# Measured values published in ChEMBL document CHEMBL1800054, “Thiazolides as novel antiviral agents. 1. Inhibition of hepatitis B virus replication” (J Med Chem, 2011).
# pEC50: −log10 of the molar value.
# How the values were obtained:
# [1] = tested on: Hepatitis B virus; assay: Antiviral activity against Hepatitis B virus infected in human HepG2(2.2.15) cells assessed as decrease in extracellular viral DNA measured 24 hrs after last dose; format: functional, organism-based; conditions: HepG2 2.2.15, 24 h
# In short: (§1)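 Confluent 2.2.15 cells (HepG2 line chronically producing HBV) in 96-well culture; nine consecutive daily doses of compound. HBV DNA (extracellular virion or intracellular replication intermediates) quantified by blot hybridization 24 hr after the last dose. Cytotoxicity measured by neutral red uptake 24 hr after the last dose.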
# [2] = Cytotoxicity against human HepG2(2.2.15) cells after 24 hrs by neutral red dye uptake assay; format: cell-based; conditions: for CC50 at 24 h: HepG2(2.2.15) cells; for CC50: hepg2 2.2.15, 24 h
# In short: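 Confluent chronically HBV-producing 2.2.15 cultures given nine consecutive daily doses of compound; neutral red dye uptake read 24 hr after the last dose.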
# [3] = Selectivity index, ratio CC50 for human HepG2(2.2.15) cells to EC90 for decrease in extracellular viral DNA in Hepatitis B virus infected human HepG2(2.2.15) cells; format: toxicity; conditions: read-out: Selectivity Index
# In short: (§2)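 Ratio of CC50 to EC90 in confluent 2.2.15 cells treated with nine consecutive daily doses. Both read 24 hr after the last dose. CC50 = concentration halving neutral red uptake versus untreated cultures. EC values were run in triplicate.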
# [4] = tested on: Hepatitis B virus; assay: Antiviral activity against Hepatitis B virus infected in human HepG2(2.2.15) cells assessed as decrease in intracellular viral DNA measured 24 hrs after last dose; format: functional, organism-based; conditions: HepG2 2.2.15, 24 h; in short: as §1
# [5] = Selectivity index, ratio CC50 for human HepG2(2.2.15) cells to EC90 for decrease in intracellular viral DNA in Hepatitis B virus infected human HepG2(2.2.15) cells; format: toxicity, cell-based; conditions: read-out: Selectivity Index; in short: as §2
# [6] = tested on: Plasma; assay: Protein binding in human plasma; format: ADME, cell-free
# [7] = tested on: Plasma; assay: Metabolic stability in human plasma assessed as plasma esterase-induced compound deacetylation; format: ADME, cell-free
# [8] = Inhibition of CYP450; format: ADME
# In short: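 Screened for inhibition against a panel of 14 CYP isozymes.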
# [9] = Metabolic stability in human liver microsomes assessed as compound remaining after 60 mins; format: ADME, Microsome; conditions: read-out: Stability
# In short: (§3)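 Incubated 60 minutes with human liver microsomes or S9 fraction; read-out is percent of parent compound remaining.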
# [10] = Metabolic stability in human liver S9 fraction assessed as compound remaining after 60 mins; format: ADME, subcellular; conditions: read-out: Stability; in short: as §3
# [11] = tested on: Blood; assay: Metabolic stability in human blood after 1 hr; format: ADME, tissue-based
# In short: (§4)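 Incubated 1 hour in human whole blood or plasma, then stability assessed.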
# [12] = tested on: Plasma; assay: Metabolic stability in human plasma after 1 hr; format: ADME, cell-free; in short: as §4
# [13] = Protein binding in plasma; format: ADME, cell-free; conditions: read-out: PPB
SMILES,pEC50 [1],EC90 [1] [µM],CC50 at 24 h [2] [µM],selectivity ratio [3],pEC50 [4],EC90 [4] [µM],selectivity ratio [5],CC50 [2] [µM],other results
CS(=O)(=O)c1csc(NC(=O)c2ccccc2O)n1,< 5.00,> 10,> 100,–,–,–,–,–,–
Cc1cccc(C(=O)Nc2ncc(Br)s2)c1O,5.46,9,> 100,> 11,5.12,22,> 4.5,–,–
CC(=O)Oc1ccccc1C(=O)Nc1ncc([N+](=O)[O-])s1 [NITAZOXANIDE],6.92,–,> 100,–,6.23,–,–,–,PPB [6]: > 95%; t1/2 [7]: 6 min
O=C(Nc1nc(-c2ccccc2)cs1)c1cccc(Cl)c1O,6.82,0.6,> 100,> 166,–,–,–,–,–
O=C(Nc1ncc(Cl)s1)c1ccccc1O,6.48,0.89,–,43,6.00,2.9,13,38,–
Cc1cccc(C(=O)Nc2nc(-c3ccccc3)cs2)c1O,6.66,0.73,> 100,> 137,5.11,30,3.3,–,–
O=C(Nc1ncc(Br)s1)c1cc(Cl)ccc1O,6.68,1.1,–,41,5.46,11,4.1,45,–
O=C(Nc1ncc([N+](=O)[O-])s1)c1ccccc1O [TIZOXANIDE],6.82,0.58,> 100,> 172,6.34,1.2,> 83,–,PPB [6]: > 95%
O=C(Nc1ncc(-c2ccc(Cl)cc2)s1)c1ccccc1O,< 5.00,> 10,> 100,–,< 5.00,> 10,–,–,–
O=C(Nc1ccc(Cl)cc1)c1ccccc1O,< 5.00,> 10,> 100,–,–,–,–,–,–
Cc1ccc(C(=O)Nc2ncc(Cl)s2)c(O)c1,6.00,3.3,100,> 30,5.57,6.3,> 16,–,–
CC(=O)Nc1cnc(NC(=O)c2ccccc2O)s1,< 5.00,> 10,> 100,–,< 5.00,> 10,–,–,–
CC(C)c1cnc(NC(=O)c2ccccc2O)s1,< 5.00,> 10,> 100,–,< 5.00,> 10,–,–,–
CC(=O)Oc1ccccc1C(=O)Nc1ccc(Br)cc1,6.12,3,> 100,> 33,5.68,6.8,> 15,–,–
O=C(Nc1ncc(Br)s1)c1cccc(Cl)c1O,6.49,2,–,15,6.23,3.9,7.7,30,–
Cc1ccc(O)c(C(=O)Nc2ncc(Cl)s2)c1,6.48,0.83,100,> 120,6.05,2,> 51,–,inhibition (INH) [8]: Not Active; remaining at 1 h [9]: 16%; remaining at 1 h [10]: 6%; Stability [11]: Stable; Stability [12]: Stable; fraction unbound [13]: < 0.01
Cc1cccc(C(=O)Nc2ncc(Cl)s2)c1O,< 5.00,> 10,–,–,< 5.00,> 10,–,100,–

SMILES,pEC50 [1],EC90 [1] [µM],CC50 at 24 h [2] [µM],selectivity ratio [3],pEC50 [4],EC90 [4] [µM],selectivity ratio [5],CC50 [2] [µM],other results
O=C(Nc1ncc(Br)s1)c1ccccc1O,5.92,4,> 100,> 25,5.54,8.7,> 12,–,–
O=C(Nc1ccc([N+](=O)[O-])cc1)c1ccccc1O,< 5.00,> 10,> 100,–,–,–,–,–,–
O=C(Nc1ncc(F)s1)c1ccccc1O,5.51,12,–,4.3,–,–,–,51,–
CC(=O)Oc1ccccc1C(=O)Nc1ccc(I)cc1,6.70,1.2,> 100,> 83,6.14,3.3,> 30,–,–
O=C(Nc1ncc(Br)s1)c1ccc(F)cc1O,5.68,5.6,–,2.1,–,–,–,12,–
O=C(Nc1nccs1)c1ccccc1O,< 5.00,> 10,–,–,–,–,–,16,–
CS(=O)(=O)c1cnc(NC(=O)c2ccccc2O)s1,< 5.00,> 10,> 100,–,< 5.00,–,–,–,–
O=C(Nc1ccc([N+](=O)[O-])cc1Cl)c1cc(Cl)ccc1O [NICLOSAMIDE],–,> 10,> 100,–,–,–,–,–,–
N#Cc1cnc(NC(=O)c2ccccc2O)s1,5.49,9.4,> 100,> 11,5.26,14,> 7.1,–,–
O=C(Nc1cc(C(F)(F)F)ccc1Cl)c1ccccc1O,5.43,13,> 100,–,–,–,–,–,–
Cc1cc([N+](=O)[O-])c(Cl)cc1NC(=O)c1ccccc1O,6.55,0.73,–,122,6.18,1.7,52,89,–
O=C(Nc1nc(-c2ccccc2)cs1)c1ccccc1O,5.25,21,–,1,–,–,–,22,–
CCOC(=O)Oc1ccccc1C(=O)Nc1ncc([N+](=O)[O-])s1,6.68,0.69,–,13,6.27,1.8,5.5,9.9,–
CC(=O)Oc1ccccc1C(=O)Nc1ccc(Cl)cc1,5.46,9.7,> 100,11,–,–,–,–,–
COC(=O)c1cnc(NC(=O)c2ccccc2O)s1,< 5.00,> 10,–,–,–,–,–,15,–
CC(=O)Oc1ccccc1C(=O)Nc1cc(C(F)(F)F)cc(C(F)(F)F)c1,5.42,14,> 100,> 7.1,–,–,–,–,–
O=C(Nc1ncc(C(F)(F)F)s1)c1ccccc1O,5.42,11,> 100,> 9.1,5.04,27,> 3.7,–,–
